# Shown are actives, neighbours in structure and some others; about 2% of the full set was active somewhere.
# HNF4A DNA FP: change in binding of human HNF4 alpha to DNA | 0.3% of 360,000 active | P41235 | HNF4a-FITC DNA binding, fluorescence polarization, 1 h | AID 1224865 | activity change, % at 10 µM; in the data active = activity change above about 30%, passing the limit was not always enough
# Rpn11 block: blocks the human proteasome subunit Rpn11; O00487; human 26S proteasome, Ub4-pepOG fluorescence polarization; 20S core pre-blocked with epoxomicin; inhibition, % at 20 µM; 0.59% of 360,000 active; AID 588493;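 active = inhibition at 20 µM, scaled to each plate's controls, above about 33%, limit read from the data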
# TPT1 inhibitor: C. albicans TPT1 enzyme inhibition | recombinant caTPT1, FP RNA substrate dephosphorylation | inhibition, % at 5 µM | 0.81% of 300,000 active;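 active = inhibition above the mean of all tested compounds plus 3 SD, set per screening campaign, cut at about 24% in these data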;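 note: plate controls were DMSO alone for no effect and ferristatin control at 100 nM for full effect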
# CSN inh: blocks human CSN-mediated cullin deneddylation | 0.38% of 360,000 active | inhibition, % at 12.5 µM | Purified CSN, SCF-Nedd8-OG deneddylation, fluorescence polarization;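 active = pattern-corrected inhibition above about 35%, with an unprinted fluorescence ratio check between 0.5 and 1.5, limit read from the data, passing the limit was not always enough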;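 note: 0% = enzyme with substrate and 100% = substrate without enzyme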
#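 Assay system: purified human Csn5 enzyme expressed in HEK293T cells; measure: % inhibition; also added: SCFSkp2-Nedd8OG substrate at 10 nM final; technique: fluorescence polarization; times: reaction 90 min, room temperature; medium: Tris buffer pH 7.5, NaCl, DTT, Tween-20, trehalose, ovalbumin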
# SENP1 FRET inh: inhibitors of human SENP1 SUMO protease catalytic domain | Q9P0U3 | recombinant SENP1 catalytic domain, CyPet-SUMO1-YPet FRET cleavage | inhibition, % at 10 µM | 0.21% of 360,000 active | AID 624204;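 active = inhibition at least 30% at 10 µM, raw YFP signal under a set limit, fluorescence ratio 0.5 to 1.5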;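 note: 0% = enzyme with DMSO and 100% = no enzyme wells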
# Target sequence (Q9P0U3 419-644 limits assumed): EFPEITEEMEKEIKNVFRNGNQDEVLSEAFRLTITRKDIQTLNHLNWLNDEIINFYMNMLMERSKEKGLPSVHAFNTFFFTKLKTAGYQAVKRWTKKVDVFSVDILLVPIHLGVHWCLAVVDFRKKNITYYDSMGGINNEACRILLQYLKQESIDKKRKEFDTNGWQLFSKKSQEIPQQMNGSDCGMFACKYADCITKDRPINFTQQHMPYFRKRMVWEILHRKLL
#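 system = hSENP1 catalytic domain, recombinant | reagent = SFCypet-SUMO1-SFYpet substrate at 25 nM | doses = one dose per compound, 10 µM, 0.5% DMSO | incubation = enzyme reaction for 50 min at room temperature, dark | measured by = FRET, CFP and YFP emission | controls = no-enzyme low, enzyme-DMSO high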
# ATG4B inh: inhibitors of human ATG4B cysteine protease. inhibition, % at 8.33 µM. AID 504462. ATG4B cleavage of LC3-PLA2, NBD-HPC fluorescence, 1 h. 0.51% of 340,000 active
# ATG4B confirm: confirmation of human ATG4B inhibitors. shares compounds with ATG4B inh. ATG4B protease fluorescent substrate cleavage assay. inhibition, % at 8.33 µM. 92% of 320 active. AID 504757; in the data active = inhibition above about 39%
# PLA2 counter: inhibits human PLA2, flagging false ATG4B inhibitors; shares compounds with ATG4B inh; purified PLA2, NBD-C6-HPC fluorescence, 45 min; inhibition, % at 8.33 µM; 66% of 1,600 active; in the data active = inhibition above about 50%
# Target sequence (P04054 whole entry, looked up): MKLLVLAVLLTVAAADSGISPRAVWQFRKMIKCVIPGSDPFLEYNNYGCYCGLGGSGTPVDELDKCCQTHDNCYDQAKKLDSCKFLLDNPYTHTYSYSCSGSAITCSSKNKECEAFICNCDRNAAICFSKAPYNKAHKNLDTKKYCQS
# Rpn11 confirm: Rpn11 inhibition confirmation, single concentration; shares compounds with Rpn11 block; purified human 26S proteasome, Ub4-pepOG fluorescence polarization; proteasome pretreated with epoxomicin; inhibition, % at 20 µM; 29% of 1,900 active
# MMP-2 inh: counter-screen for RPN11 inhibitors: inhibition of human MMP-2 | shares compounds with Rpn11 block | recombinant MMP-2, FRET peptide cleavage fluorescence | inhibition, % at 20 µM | 4% of 1,900 active | AID 602330;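 note: human MMP-2 activated beforehand with APMA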
# Thrombin FP: counter-screen for RPN11 inhibitors: inhibition of bovine thrombin. inhibition, % at 20 µM. shares compounds with Rpn11 block. 13% of 1,900 active. AID 602333. bovine thrombin cleavage of Ub4-pepOG, fluorescence polarization;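 active = mean inhibition at least 40% at 20 µM, or signal 3 deviations below plate average, so some actives read negative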;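 note: plate controls were thrombin with DMSO for no effect and buffer wells lacking thrombin for full effect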
# * marks the source's active call; other numbers are inactive results; x = no result given. Cut-off read from the data, not from the text of the source, unless noted: active = inhibition above about 40%; inactive = the rest.
SMILES,HNF4A DNA FP,Rpn11 block,TPT1 inhibitor,CSN inh,SENP1 FRET inh,ATG4B inh,PLA2 counter,Rpn11 confirm,MMP-2 inh,Thrombin FP,others
COc1cc(Cl)c(C)cc1N1C(=O)CN(Cc2ccccc2)C1=S,0,9,1,0,2,52*,69*,x,x,x,
CC1=C(C(=O)N2CCCCCC2)CC(CC(=O)NCc2cccc3ccccc23)C(=O)N1CCC1=CCCCC1 (stereo not given),-1,x,x,2,-1,x,x,x,x,x,
COc1ccc(-c2ccc3c(c2)C2CC3CCN2Cc2ccc(OC(F)(F)F)cc2)cc1 (stereo not given),0,2,x,2,2,8,x,x,x,x,
Oc1cccc(/C=N/N2CCCCC2)c1O,2,-2,-4,0,0,3,x,x,x,x,
S=C(NCCc1ccccc1)NCc1cccc(Cl)c1,-2,11,-3,-2,0,84*,90*,x,x,x,
O=[N+]([O-])c1ccc(Cl)c(C2Nc3cccc4cccc(c34)N2)c1,-4,0,2,2,2,54*,71*,x,x,x,
NC(=O)c1ccc(NC(=O)COc2coc(CN3CCc4ccccc4C3)cc2=O)cc1,-3,-4,-1,3,-11,5,x,x,x,x,
CCOC(=O)Cc1ccc(Nc2nc(NCc3ccccc3)nc3ccsc23)cc1,-2,-9,x,-3,2,x,x,x,x,x,
O=C(N/N=C\c1cn(-c2ccccc2)nc1-c1ccccc1)c1ccc2c(c1)OCO2,0,-1,-1,6,2,-1,x,x,x,x,
CN1C(=O)CSc2ccc(NC(=O)NCc3ccc(F)cc3)cc21,1,2,0,-8,3,64*,79*,x,x,x,
Fc1ccc(-c2nnc3ccc(N4CCCC4)nn23)cc1,6,1,1,7,2,-9,x,x,x,x,
CCOC(=O)c1c(NS(=O)(=O)c2ccc(Br)cc2)sc2c1CCC2,1,14,15,12,-20,46*,57*,x,x,x,
C=CCOc1ccc(CNc2nccs2)cc1OC,0,3,-4,-3,0,17,x,x,x,x,
CC(C)c1ccccc1OCC(=O)NC1CCCc2ccccc21 (stereo not given),-1,8,-4,-2,0,48*,45,x,x,x,ATG4B confirm=65*

# Assay outcomes as filed in PubChem.
